# A selection: hits, their analogues and other compounds. The true share with any hit is near 1.4%.
# HKDC1 inh: inhibitors of human hexokinase HKDC1; AID 493160; Q2TB90; recombinant HKDC1, G6PDH/diaphorase resazurin coupled fluorescence; 0.16% of 340,000 active; inhibition, % at 20 µM;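 active = inhibition above about 35% when tested at 20 µM, limit read from the data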;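 also: plate controls were DMSO wells with enzyme for no effect and DMSO wells lacking enzyme for full effect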
#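 Test system: recombinant HKDC1 (HK5) hexokinase enzyme, produced in-house / Doses: 20 µM test compound, 1% DMSO / Timing: 90 min, room temperature / Detection: G6PDH/diaphorase-coupled fluorescence, 1 mM NADP, 100 µM resazurin, 525/613 nm / Control set: DMSO wells with and without enzyme mix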
# Diaph act CS: counter-screen for diaphorase-based assays: diaphorase activators and chemical reducers. activation factor at 20 µM. 0.005% of 190,000 active. Diaphorase/resazurin coupled assay, resorufin fluorescence, 16 min; hits give high values; 1 = vehicle wells, 0 = NADH-free wells;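 active = diaphorase activity raised at least twofold by the compound at 20 µM; inactive = activation factor below 2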
#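 Test system: Clostridium kluyveri diaphorase, purified enzyme. Buffer or medium: 50 mM HEPES pH 7.4 buffer plus MgCl2 and Tween 20. Also added: 0.114 mM NADH and 0.1 mM resazurin, final amounts. Dosing: compound 20 µM once, DMSO 1%. Schedule: 16 min enzyme reaction, ambient temperature. Detection: fluorescence of resorufin, 544 nm excitation, 590 nm emission.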
# Diaph inh CS: diaphorase inhibition or chemical oxidation counter-screen. 0.69% of 190,000 active. inhibition, % at 20 µM. AID 1217. diaphorase resazurin-to-resorufin fluorescence, NADH, 16 min; bacterial (C. kluyveri) enzyme, not human;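 active = primary screen inhibition at 20 µM above a set limit, cut at about 50% in these data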;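 also: plate controls were DMSO with full reaction for no effect and wells lacking NADH for full effect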
#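 System: Bacterial diaphorase enzyme (C. kluyveri) | Incubation: 16-min room-temperature incubation before reading | Benchmarks: No-NADH positive control and DMSO neutral control | Measured by: Resorufin fluorescence 544/590 nm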
# Fh CTSL1 inh: counter-screen for PFM18AAP inhibitors: inhibitors of F. hepatica cathepsin L1; recombinant F. hepatica cathepsin L1, Z-Leu-Arg-MCA fluorescence; inhibition, % at 5.96 µM; 0.49% of 300,000 active; AID 1906;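 active = inhibition above the mean of all tested compounds plus 3 SD, set per screening campaign, cut at about 17% in these data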;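 also: 0% = plate median of test compound wells and 100% = 1 µM Z-Phe-Ala-diazomethylketone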
# ATG4B inh: blocks human ATG4B protease cleavage of LC3 substrate. Q9Y4P1. ATG4B cleavage of LC3-PLA2, NBD-HPC fluorescence, 1 h. inhibition, % at 8.33 µM. 0.51% of 340,000 active. AID 504462; in the data active = inhibition above about 40%
# Target sequence (Q9Y4P1 whole entry, looked up): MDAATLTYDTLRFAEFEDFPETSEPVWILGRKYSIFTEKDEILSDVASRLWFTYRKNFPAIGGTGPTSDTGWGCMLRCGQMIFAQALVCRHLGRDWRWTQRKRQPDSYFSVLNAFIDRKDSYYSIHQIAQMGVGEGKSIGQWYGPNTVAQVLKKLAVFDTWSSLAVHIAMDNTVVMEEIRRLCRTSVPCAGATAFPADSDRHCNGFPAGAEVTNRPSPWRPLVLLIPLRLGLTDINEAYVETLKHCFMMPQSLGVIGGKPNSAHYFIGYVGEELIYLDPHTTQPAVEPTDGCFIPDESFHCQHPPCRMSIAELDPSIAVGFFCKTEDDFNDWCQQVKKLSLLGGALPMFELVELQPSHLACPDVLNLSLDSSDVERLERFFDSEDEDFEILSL
# Numbers without * were called inactive; · = not tested or not shown.
SMILES,HKDC1 inh,Diaph act CS,Diaph inh CS,Fh CTSL1 inh,ATG4B inh
O=[N+]([O-])c1ccccc1/C=C/C=N/n1c(-c2ccco2)n[nH]c1=S,10.0,0.2,80.9*,1.6,-4.1
C=CCn1c2ccccc2c2nnc(SCCN3CCCCC3)nc21,-0.4,·,·,-1.1,5.2
O=[N+]([O-])c1cc(/C=N/n2c(-c3cccnc3)n[nH]c2=S)ccc1Cl,-0.1,0.5,51.0*,-1.0,-9.6
Cc1c(C(=O)N2CCOCC2)sc(NC(=O)CCl)c1C#N,-2.1,·,·,17.5*,6.8
NC(=S)NNc1cccc2cccnc12,6.6,0.3,71.5*,2.7,-1.6
CCN(CC)c1ccc2c(c1)CCCN2,·,0.4,59.4*,-7.4,·
O=C(NCc1ccccc1CN1CCCC1)c1ccc(Cl)c(S(=O)(=O)N2CCCC2)c1,-3.4,·,·,·,1.9
COc1cccc(-c2nc(NCc3ccccc3)c3ccccc3n2)c1O,-1.9,·,·,20.7*,-9.6
O=C(O)COc1ccccc1C(Nc1cccnc1)c1cc(Cl)c2cccnc2c1O (stereo not given),7.6,0.4,60.7*,·,31.0
O=C(OCc1nnc(-c2ccccc2)o1)c1ccc2c(c1)OCO2,-1.5,1,1.5,-3.3,-3.3
O=C(c1cccc(F)c1)N1CCN(C2CCCCC2)CC1,-5.9,0.9,5.2,0.9,-8.3
CCCOP(=O)(c1ccc(N(C)C)cc1)C(Nc1ccccc1)c1ccc(C)cc1 (stereo not given),3.8,·,·,20.7*,-5.4
S=c1[nH]nc(-c2ccncc2)n1/N=C/C=C/c1ccco1,-9.1,0.3,71.0*,5.1,-3.8
S=c1[nH]nc(-c2cccnc2)n1/N=C/C=C/c1ccccc1,-2.9,0.5,51.9*,10.5,5.8
O=C(CCc1nnc(CCCc2ccccc2)o1)NCC(F)(F)F,-8.5,0.5,50.0*,-0.8,4.2
CCN(CC)CCN(C(=O)CCS(=O)(=O)c1ccccc1)c1nc2c(C)cc(C)cc2s1,-4.8,·,·,40.5*,-4.0
COc1cc(OC)c(-c2c3cc(O)c(=O)cc-3oc3cc(O)c(O)cc23)cc1OC,-7.3,0.2,80.9*,0.7,-169.9
O=C(CNC(=O)c1ccc(Cl)cc1Cl)OCC(=O)N1CCN(c2ccccc2)CC1,-0.9,·,·,·,-1.1
CSc1ccccc1C(=O)NCC(c1ccco1)N1CCCCC1 (stereo not given),-14.8,0.9,9.7,0.3,-6.4
Cc1ccc(NC(=O)CSc2ccc(C(N)=O)cc2[N+](=O)[O-])cc1C,-7.0,1,2.5,1.7,-5.3
CC(OC(=O)CNC(=O)c1sc2ccccc2c1Cl)C(=O)NC1(C#N)CCCCC1 (stereo not given),-2.3,·,·,·,-17.1
CCN1C(=O)C(O)(CC(=O)/C=C/C=C/c2ccccc2)c2ccccc21 (stereo not given),2.8,0.8,17.2,21.6*,4.8
O=C(NCCO)c1cc2ccccc2cc1O,-0.9,0.5,52.5*,-0.1,-2.2
Cc1ccccc1NC(=S)NCc1cccs1,-4.0,0.9,12.3,-1.9,2.5
COc1ccccc1OCC(=O)Nc1cc(S(=O)(=O)N2CCOCC2)ccc1N1CCCCC1,0.7,·,·,·,-2.0
SMILES,HKDC1 inh,Diaph act CS,Diaph inh CS,Fh CTSL1 inh,ATG4B inh
CN(C(=O)c1cc2ccccc2o1)c1c(N)n(Cc2ccccc2)c(=O)[nH]c1=O,-4.4,·,·,·,-2.4
O=C(O)/C=C/C(=O)Nc1cccc2cccnc12,-2.4,·,·,10.0,-4.3
CC(=O)N1CCn2c3c(c4cc(C)ccc42)CCCC31 (stereo not given),8.6,1,-0.8,3.0,-4.1
Cc1ccc(NC(=O)c2cccc(S(=O)(=O)Nc3c(C)n(C)n(-c4ccccc4)c3=O)c2)cc1C,-2.6,·,·,·,-11.6
Cc1ccc(S(=O)(=O)NC2c3cccc4cccc(c34)C2Sc2nncn2C)cc1 (stereo not given),-13.8,0.9,6.2,-1.8,14.0
CCC(C)N(C(=O)c1csnn1)C(C(=O)NCc1ccc(F)cc1)c1ccccc1F (stereo not given),-4.2,·,·,2.5,-3.7

# Screening results (PubChem BioAssay)
